Several values for one entry are separate records, joined by “and”; a condition that tells them apart may be missing. Identical values can stand only once.
Key:
[1] = (§1) Half life was measured at pH 7; type: ADME
Method in brief: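 Stability in pH 7 buffer, followed by HPLC; reported as half-life. The method is taken from an earlier paper.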

HEp-2 = assay: Inhibition of colony formation of H.Ep-2 cells; type: functional, cell-based; conditions: Homo sapiens, read-out: I50
Method in brief: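 H.Ep.-2 cells exposed to drug over a 12-day period. Colony formation was scored against untreated controls, and I50 was taken as the concentration giving 50% inhibition.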

L1210 [2] = assay: Inhibition of proliferation of L1210 cells; type: functional, cell-based; conditions: Mus musculus, read-out: I50
Method in brief: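 L1210 cells in suspension culture with drug for 48 h. I50 was the concentration giving 50% inhibition of proliferation relative to controls.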

Mus musculus [3] = assay: Percent increase in life span of p388 leukemia induced mice was determined at a dose of 100 mg/kg upon ip administration on days 1-5; type: functional; conditions: route intraperitoneal
Method in brief: (§2)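 Mice implanted with 10⁶ P388 leukemia cells were dosed intraperitoneally once daily on days 1-5 after implant. Activity is expressed as % increase in life span, and 30-day survivors were recorded.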

Mus musculus [4] = assay: Percent increase in life span of p388 leukemia induced mice was determined at a dose of 200 mg/kg upon ip administration on days 1-5; type: functional; conditions: route intraperitoneal; method in brief: as §2
L1210 [5] = assay: Number of cells present measured with the Coulter counter(concuM); type: functional, Mus musculus
Method in brief: (§3)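 L1210 suspension cultures with agent for 30 min or 18 h, then a further 4 h with radiolabelled precursor. Cells were counted by Coulter counter and expressed as R, the count relative to the initial cell number (R = 1.0). R < 1.0 means a fall below the starting number; R > 1.0 means proliferation.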

L1210 [6] = assay: Size distribution of cells; type: functional, Mus musculus
Method in brief: (§4)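 L1210 suspension cultures with agent for 30 min or 18 h, then a 4-h labelling period. Size distribution was measured on a Model ZH Coulter Counter. The value is the instrument setting at the peak of cell size; higher settings mean larger cells.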

L1210 [7] = assay: Size distribution of cells (concuM); type: functional, Mus musculus; method in brief: as §4
L1210 [8] = assay: Number of cells present measured with the Coulter counter; type: functional, Mus musculus; method in brief: as §3
L1210 [9] = assay: percent synthesis of RNA in L1210 cells when incubated with compound for 18 h using […] as radioligand; type: functional, Mus musculus
Method in brief: (§5)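 RNA synthesis in L1210 suspension cultures preincubated with agent for 30 min or 18 h. [5-3H]Urd was then added, and incorporation into RNA was sampled hourly over 4 h. Values are 4-h incorporation as % of untreated control.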

L1210 [10] = assay: percent synthesis of DNA in L1210 cells when incubated with the compound for 30 min using […] as radioligand; type: functional, Mus musculus
Method in brief: (§6)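 DNA synthesis in L1210 suspension cultures preincubated with agent for 30 min or 18 h. [3H]dThd was then added to the medium, and incorporation into DNA was sampled at 1-h intervals over 4 h. Values are for the 4-h labelling period, as % of untreated control.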

L1210 [11] = assay: percent synthesis of RNA in L1210 cells when incubated with compound for 18 h using […] as radioligand (conc umol); type: functional, Mus musculus; method in brief: as §5
L1210 [12] = assay: percent synthesis of RNA in L1210 cells when incubated with compound for 30 min using […] as radioligand; type: functional, Mus musculus; method in brief: as §5
L1210 [13] = assay: percent synthesis of protein in L1210 cells when incubated with the compound for 18 hr using [3H]-L-Leu as radioligand; type: functional, Mus musculus
Method in brief: (§7)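 Protein synthesis in L1210 suspension cultures preincubated with agent for 30 min or 18 h. [4,5-3H]-L-leucine was then added, and incorporation into protein was sampled hourly over 4 h. Values are 4-h incorporation as % of untreated control.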

L1210 [14] = assay: percent synthesis of protein in L1210 cells when incubated with the compound for 18 hr uusing [3H]-L-Leu as radioligand; type: functional, Mus musculus; method in brief: as §7
L1210 [15] = assay: percent synthesis of DNA in L1210 cells when incubated with the compound for 18 h using […] as radioligand; type: functional, Mus musculus; method in brief: as §6
Mus musculus [16] = assay: Percent increase in life span of p388 leukemia induced mice was determined at a dose of 25 mg/kg upon ip administration on days 1-5; type: functional; conditions: route intraperitoneal; method in brief: as §2
L1210 [17] = assay: percent synthesis of protein in L1210 cells when incubated with the compound for 30 min using [3H]L-Leu as radioligand; type: functional, Mus musculus; method in brief: as §7
[18] = as §1; type: ADME; remark: listed apart in the source
Method in brief: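 Stability in pH 7 buffer, with decomposition followed by HPLC and the half-life taken from it.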

L1210 [19] = assay: Number of cells present measured with the Coulter counter at 25 uM conc.; type: functional, Mus musculus; method in brief: as §3
L1210 [20] = assay: Number of cells present measured with the Coulter counter at 50 uM conc.; type: functional, Mus musculus; method in brief: as §3
L1210 [21] = assay: Size distribution of cells at 10 uM conc.; type: functional, Mus musculus; method in brief: as §4
L1210 [22] = assay: Size distribution of cells at 25 uM conc.; type: functional, Mus musculus; method in brief: as §4
L1210 [23] = assay: Size distribution of cells at 50 uM conc.; type: functional, Mus musculus; method in brief: as §4
L1210 [24] = assay: Number of cells present measured with the Coulter counter at 10 uM conc.; type: functional, Mus musculus; method in brief: as §3
L1210 [25] = assay: percent synthesis of DNA in L1210 cells when incubated with the compound for 30 min using […] as radioligand at 50 uM conc.; type: functional, Mus musculus; method in brief: as §6
L1210 [26] = assay: percent synthesis of DNA in L1210 cells when incubated with the compound for 18 h using […] as radioligand at 50 uM conc.; type: functional, Mus musculus; method in brief: as §6
L1210 [27] = assay: percent synthesis of DNA in L1210 cells when incubated with the compound for 18 hr using […] as radioligand at 25 uM conc.; type: functional, Mus musculus; method in brief: as §6
L1210 [28] = assay: percent synthesis of DNA in L1210 cells when incubated with the compound for 30 min using […] as radioligand at 10 uM conc.; type: functional, Mus musculus; method in brief: as §6
L1210 [29] = assay: percent synthesis of DNA in L1210 cells when incubated with the compound for 30 min using […] as radioligand at 25 uM conc.; type: functional, Mus musculus; method in brief: as §6
L1210 [30] = assay: percent synthesis of protein in L1210 cells when incubated with the compound for 30 min using [3H]L-Leu as radioligand at 10 uM conc.; type: functional, Mus musculus; method in brief: as §7
L1210 [31] = assay: percent synthesis of protein in L1210 cells when incubated with the compound for 30 min using [3H]L-Leu as radioligand at 25 uM conc.; type: functional, Mus musculus; method in brief: as §7
L1210 [32] = assay: percent synthesis of protein in L1210 cells when incubated with the compound for 30 min using [3H]L-Leu as radioligand at 50 uM conc.; type: functional, Mus musculus; method in brief: as §7
L1210 [33] = assay: percent synthesis of RNA in L1210 cells when incubated with compound for 18 h using […] as radioligand at 10 uM conc.; type: functional, Mus musculus; method in brief: as §5
L1210 [34] = assay: percent synthesis of RNA in L1210 cells when incubated with compound for 18 hr using […] as radioligand at 25 uM conc.; type: functional, Mus musculus; method in brief: as §5
L1210 [35] = assay: percent synthesis of RNA in L1210 cells when incubated with compound for 18 hr using […] as radioligand at 50 uM conc.; type: functional, Mus musculus; method in brief: as §5
L1210 [36] = assay: percent synthesis of RNA in L1210 cells when incubated with compound for 30 min using […] as radioligand at 10 uM conc.; type: functional, Mus musculus; method in brief: as §5
L1210 [37] = assay: percent synthesis of RNA in L1210 cells when incubated with compound for 30 min using [3H]dThd as radioligand at 25 uM conc.; type: functional, Mus musculus; conditions: in the assay text read “[5-3H]Urd” for “[3H]dThd”; method in brief: as §5
L1210 [38] = assay: percent synthesis of RNA in L1210 cells when incubated with compound for 30 min using [3H]dThd as radioligand at 50 uM conc.; type: functional, Mus musculus; conditions: in the assay text read “[5-3H]Urd” for “[3H]dThd”; method in brief: as §5
L1210 [39] = assay: percent synthesis of protein in L1210 cells when incubated with the compound for 18 hr using [3H]-L-Leu as radioligand at 10 uM conc.; type: functional, Mus musculus; method in brief: as §7
L1210 [40] = assay: percent synthesis of protein in L1210 cells when incubated with the compound for 18 hr using [3H]-L-Leu as radioligand at 25 uM conc.; type: functional, Mus musculus; method in brief: as §7
L1210 [41] = assay: percent synthesis of protein in L1210 cells when incubated with the compound for 18 hr using [3H]-L-Leu as radioligand at 50 uM conc.; type: functional, Mus musculus; method in brief: as §7
L1210 [42] = assay: percent synthesis of DNA in L1210 cells when incubated with the compound for 18 h using [3H]dUrd as radioligand at 10 uM conc.; type: functional, Mus musculus; conditions: in the assay text read “[3H]dThd” for “[3H]dUrd”; method in brief: as §6

CN(N=O)C(=O)Nc1ccc(NC(=O)C2OC(n3ccc(=O)[nH]c3=O)C(O)C2O)cc1 (stereo not drawn)
half-life [1]: 2 h | IC50 (HEp-2): 33 µM | IC50 (L1210 [2]): > 90 µM | ILS at 100 mg/kg (Mus musculus [3]): 56%

Cc1cn(C2CC(O)C(C(=O)NCCN(N=O)C(=O)Nc3ccccc3)O2)c(=O)[nH]c1=O (stereo not drawn)
half-life [1]: 0.7 h | IC50 (HEp-2): 90 µM | IC50 (L1210 [2]): > 90 µM | ILS at 200 mg/kg (Mus musculus [4]): 14%

O=NN(CCCl)C(=O)NCC1OC(n2ccc(=O)[nH]c2=O)CC1O (stereo not drawn)
half-life [1]: 4 h | IC50 (HEp-2): 14 µM | Cell no (L1210 [5]): 0.54 | Cell size (L1210 [6]): 60 and 82.5 and 75 | Cell size (L1210 [7]): 67.5 and 65 and 82.5 | IC50 (L1210 [2]): 12 µM | Cell no (L1210 [8]): 1.06 and 1.08 and 1.09 and 0.77 and 0.99 | Control (L1210 [9]): 554% and 276% | Control (L1210 [10]): 98% and 103% and 100% | Control (L1210 [11]): 455% | Control (L1210 [12]): 87% and 79% and 80% | Control (L1210 [13]): 474% and 254% | Control (L1210 [14]): 658% | Control (L1210 [15]): 189% and 192% and 152% | ILS at 25 mg/kg (Mus musculus [16]): 191% | Control (L1210 [17]): 96% and 92% and 95%

O=NN(C(=O)NC1CCCCC1)C1CCCCC1
T1/2 [18]: 0.875 h

Cc1cn(C2CC(O)C(CNC(=O)N(CCCl)N=O)O2)c(=O)[nH]c1=O (stereo not drawn)
half-life [1]: 6 h | IC50 (HEp-2): 10 µM | Cell no (L1210 [19]): 1.08 and 0.92 | Cell no (L1210 [20]): 1.06 and 0.64 | Cell size (L1210 [21]): 60 and 80 | Cell size (L1210 [22]): 57.5 and 80 | Cell size (L1210 [23]): 55 and 85 | IC50 (L1210 [2]): 5 µM | Cell no (L1210 [24]): 1.08 and 1.21 | Control (L1210 [25]): 85% | Control (L1210 [26]): 147% | Control (L1210 [27]): 171% | Control (L1210 [28]): 108% | Control (L1210 [29]): 98% | Control (L1210 [30]): 83% | Control (L1210 [31]): 99% | Control (L1210 [32]): 111% | Control (L1210 [33]): 217% | Control (L1210 [34]): 374% | Control (L1210 [35]): 539% | Control (L1210 [36]): 85% | Control (L1210 [37]): 88% | Control (L1210 [38]): 87% | Control (L1210 [39]): 257% | Control (L1210 [40]): 455% | Control (L1210 [41]): 597% | Control (L1210 [42]): 145% | ILS at 25 mg/kg (Mus musculus [16]): 135%

Source: ChEMBL document CHEMBL1123956, “Nitrosoureido nucleosides as potential inhibitors of nucleotide biosynthesis” (J Med Chem, 1988)
